# Reference: ChEMBL document CHEMBL3763019, “Discovery of benzenesulfonamide derivatives as potent PI3K/mTOR dual inhibitors with in vivo efficacies against hepatocellular carcinoma” (Bioorg Med Chem, 2016)
# Experiments:
# [1] = Antiproliferative activity against human OVCAR5 cells incubated for 48 hrs by sulforhodamine B assay; format: functional; settings: OVCAR-5, 48 h
# How it was run: (§1)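 Run externally by the US National Cancer Institute as part of its 60 human cancer cell line cytotoxicity screen (NCI-60).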
# [2] = Antiproliferative activity against human RXF393 cells incubated for 48 hrs by sulforhodamine B assay; format: functional; settings: RXF 393, 48 h; how it was run: as §1
# [3] = Antiproliferative activity against human UO31 cells incubated for 48 hrs by sulforhodamine B assay; format: functional; settings: UO-31, 48 h
# MCF7 = assay: Antiproliferative activity against human MCF7 cells incubated for 48 hrs by sulforhodamine B assay; format: functional; settings: MCF7, 48 h; how it was run: as §1
# T47D = assay: Antiproliferative activity against human T47D cells incubated for 48 hrs by sulforhodamine B assay; format: functional; how it was run: as §1
# [4] = target: Serine/threonine-protein kinase mTOR (Homo sapiens, UniProt P42345); assay: Inhibition of insulin-stimulated mTOR phosphorylation in human A549 cells after 30 mins by Western blot analysis; format: cell-based
# How it was run: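 A549 cells were insulin-stimulated for 2 h, then exposed to four compound concentrations for 30 min. Lysis was in ice-cold RIPA buffer, protein was quantified by BCA, and lysates were run on 10% SDS-PAGE and transferred to nitrocellulose. Detection was by infrared imaging, with β-actin as loading control.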
# Mus musculus = assay: Toxicity in BALB/C nude mouse xenografted with human Bel7404 cells assessed as mortality at 30 mg/kg, po qd for 14 consecutive days; format: organism-based; settings: in vivo
# How it was run: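 Male BALB/C nude mice were implanted with BEL-7404 cells. When tumors reached 100–300 mm³ (after 12 days), mice were randomized to 6 per treatment group and 8 controls. The drug, suspended in 5% polysorbate 80 in water, was given orally once daily for 14 days from day 13. Body weight and mortality were tracked during dosing, and mice were sacrificed on day 29.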
# A549 = assay: Cytotoxicity against human A549 cells after 72 hrs by MTT assay; format: functional, cell-based; settings: A549, 72 h
# How it was run: (§2)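 Log-phase cells at 40,000–50,000 cells/mL in DMEM with 10% FBS and antibiotics were seeded and cultured overnight at 37 °C, 5% CO₂. Compounds were diluted in DMSO/PBS from 10^-4 to 10^-9 M and applied for 72 h. MTT (5 mg/mL stock) was then added for 4 h and absorbance read at 570 nm. IC50 came from nonlinear regression on triplicate wells, averaged.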
# [5] = Cytotoxicity against human HCT116 cells after 72 hrs by MTT assay; format: functional, cell-based; settings: HCT-116, 72 h; how it was run: as §2
# [6] = Cytotoxicity against human Bel7404 cells after 72 hrs by MTT assay; format: functional, cell-based; settings: BEL-7404, 72 h; how it was run: as §2
# [7] = target: Phosphatidylinositol 4,5-bisphosphate 3-kinase catalytic subunit alpha isoform (Homo sapiens, UniProt P42336); assay: Inhibition of PI3K-alpha (unknown origin) using PIP2 as substrate incubated for 1 hr by Kinase-Glo luminescent kinase assay
# Sequence of Phosphatidylinositol 4,5-bisphosphate 3-kinase catalytic subunit alpha isoform (P42336 whole entry, canonical isoform): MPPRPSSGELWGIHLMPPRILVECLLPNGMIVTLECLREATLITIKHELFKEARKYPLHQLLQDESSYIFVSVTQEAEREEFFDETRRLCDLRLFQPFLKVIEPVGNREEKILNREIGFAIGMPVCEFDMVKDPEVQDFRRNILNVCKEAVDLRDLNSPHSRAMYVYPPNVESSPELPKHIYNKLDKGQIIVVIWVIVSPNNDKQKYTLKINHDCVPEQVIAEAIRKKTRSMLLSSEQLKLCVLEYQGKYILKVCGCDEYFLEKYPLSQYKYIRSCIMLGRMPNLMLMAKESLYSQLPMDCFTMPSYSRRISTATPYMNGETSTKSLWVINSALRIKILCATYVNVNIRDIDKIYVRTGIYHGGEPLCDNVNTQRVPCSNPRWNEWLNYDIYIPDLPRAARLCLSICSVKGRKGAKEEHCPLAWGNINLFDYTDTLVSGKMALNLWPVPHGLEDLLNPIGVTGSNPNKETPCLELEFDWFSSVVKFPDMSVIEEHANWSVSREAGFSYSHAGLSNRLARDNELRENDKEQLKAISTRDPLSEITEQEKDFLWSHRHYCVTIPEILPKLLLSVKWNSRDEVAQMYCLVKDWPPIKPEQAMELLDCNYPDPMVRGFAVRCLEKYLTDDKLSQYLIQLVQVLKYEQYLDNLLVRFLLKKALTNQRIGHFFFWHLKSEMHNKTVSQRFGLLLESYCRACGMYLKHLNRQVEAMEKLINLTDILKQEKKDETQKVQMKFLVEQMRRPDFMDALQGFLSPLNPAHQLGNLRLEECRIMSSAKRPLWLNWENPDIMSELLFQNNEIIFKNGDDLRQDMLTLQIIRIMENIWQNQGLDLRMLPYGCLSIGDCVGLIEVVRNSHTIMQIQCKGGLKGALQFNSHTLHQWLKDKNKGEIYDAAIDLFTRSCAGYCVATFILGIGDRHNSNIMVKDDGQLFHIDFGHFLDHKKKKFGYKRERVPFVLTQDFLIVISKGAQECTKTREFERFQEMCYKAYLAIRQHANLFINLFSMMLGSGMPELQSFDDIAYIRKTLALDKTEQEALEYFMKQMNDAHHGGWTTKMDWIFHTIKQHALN
# [8] = target: Phosphatidylinositol 4,5-bisphosphate 3-kinase catalytic subunit beta isoform (Homo sapiens, UniProt P42338); assay: Inhibition of PI3K-beta (unknown origin) after 40 mins by ADP-Glo luminescent kinase assay
# Sequence of Phosphatidylinositol 4,5-bisphosphate 3-kinase catalytic subunit beta isoform (P42338 whole entry, canonical isoform): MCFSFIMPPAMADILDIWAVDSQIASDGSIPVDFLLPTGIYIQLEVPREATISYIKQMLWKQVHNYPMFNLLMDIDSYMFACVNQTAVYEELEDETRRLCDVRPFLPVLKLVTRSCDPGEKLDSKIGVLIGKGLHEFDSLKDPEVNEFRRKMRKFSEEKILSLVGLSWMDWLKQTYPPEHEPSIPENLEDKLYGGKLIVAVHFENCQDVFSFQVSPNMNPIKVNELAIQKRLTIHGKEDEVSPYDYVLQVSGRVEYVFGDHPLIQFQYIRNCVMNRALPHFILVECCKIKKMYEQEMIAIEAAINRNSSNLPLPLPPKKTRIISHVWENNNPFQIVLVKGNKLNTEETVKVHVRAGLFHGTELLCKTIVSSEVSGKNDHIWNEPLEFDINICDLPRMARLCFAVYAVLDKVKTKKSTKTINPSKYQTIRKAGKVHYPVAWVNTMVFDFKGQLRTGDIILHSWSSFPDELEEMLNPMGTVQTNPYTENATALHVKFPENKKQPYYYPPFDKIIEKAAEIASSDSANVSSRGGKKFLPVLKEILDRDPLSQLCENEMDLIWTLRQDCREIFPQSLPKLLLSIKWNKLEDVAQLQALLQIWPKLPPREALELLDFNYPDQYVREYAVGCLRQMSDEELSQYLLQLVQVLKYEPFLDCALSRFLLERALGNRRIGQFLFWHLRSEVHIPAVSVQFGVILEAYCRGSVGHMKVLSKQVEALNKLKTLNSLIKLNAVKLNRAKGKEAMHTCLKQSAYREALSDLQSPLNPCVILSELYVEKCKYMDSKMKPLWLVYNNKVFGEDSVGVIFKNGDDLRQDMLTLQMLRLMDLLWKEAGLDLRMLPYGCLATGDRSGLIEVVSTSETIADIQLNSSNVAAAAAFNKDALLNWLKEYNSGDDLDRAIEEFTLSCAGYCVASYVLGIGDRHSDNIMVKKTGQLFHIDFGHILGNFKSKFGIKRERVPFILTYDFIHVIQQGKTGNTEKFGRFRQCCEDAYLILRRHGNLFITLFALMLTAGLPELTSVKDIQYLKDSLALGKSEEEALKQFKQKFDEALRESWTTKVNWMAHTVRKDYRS
# How it was run: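 ADP-Glo reagent stopped the reaction (40 min), then detection reagent was added (60 min) and luminescence read. Percent inhibition was derived from RLU.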
# [9] = target: Phosphatidylinositol 4,5-bisphosphate 3-kinase catalytic subunit gamma isoform (Homo sapiens, UniProt P48736); assay: Inhibition of PI3K-gamma (unknown origin) at 10 nM after 40 mins by ADP-Glo luminescent kinase assay
# Sequence of Phosphatidylinositol 4,5-bisphosphate 3-kinase catalytic subunit gamma isoform (P48736 whole entry, looked up, canonical isoform): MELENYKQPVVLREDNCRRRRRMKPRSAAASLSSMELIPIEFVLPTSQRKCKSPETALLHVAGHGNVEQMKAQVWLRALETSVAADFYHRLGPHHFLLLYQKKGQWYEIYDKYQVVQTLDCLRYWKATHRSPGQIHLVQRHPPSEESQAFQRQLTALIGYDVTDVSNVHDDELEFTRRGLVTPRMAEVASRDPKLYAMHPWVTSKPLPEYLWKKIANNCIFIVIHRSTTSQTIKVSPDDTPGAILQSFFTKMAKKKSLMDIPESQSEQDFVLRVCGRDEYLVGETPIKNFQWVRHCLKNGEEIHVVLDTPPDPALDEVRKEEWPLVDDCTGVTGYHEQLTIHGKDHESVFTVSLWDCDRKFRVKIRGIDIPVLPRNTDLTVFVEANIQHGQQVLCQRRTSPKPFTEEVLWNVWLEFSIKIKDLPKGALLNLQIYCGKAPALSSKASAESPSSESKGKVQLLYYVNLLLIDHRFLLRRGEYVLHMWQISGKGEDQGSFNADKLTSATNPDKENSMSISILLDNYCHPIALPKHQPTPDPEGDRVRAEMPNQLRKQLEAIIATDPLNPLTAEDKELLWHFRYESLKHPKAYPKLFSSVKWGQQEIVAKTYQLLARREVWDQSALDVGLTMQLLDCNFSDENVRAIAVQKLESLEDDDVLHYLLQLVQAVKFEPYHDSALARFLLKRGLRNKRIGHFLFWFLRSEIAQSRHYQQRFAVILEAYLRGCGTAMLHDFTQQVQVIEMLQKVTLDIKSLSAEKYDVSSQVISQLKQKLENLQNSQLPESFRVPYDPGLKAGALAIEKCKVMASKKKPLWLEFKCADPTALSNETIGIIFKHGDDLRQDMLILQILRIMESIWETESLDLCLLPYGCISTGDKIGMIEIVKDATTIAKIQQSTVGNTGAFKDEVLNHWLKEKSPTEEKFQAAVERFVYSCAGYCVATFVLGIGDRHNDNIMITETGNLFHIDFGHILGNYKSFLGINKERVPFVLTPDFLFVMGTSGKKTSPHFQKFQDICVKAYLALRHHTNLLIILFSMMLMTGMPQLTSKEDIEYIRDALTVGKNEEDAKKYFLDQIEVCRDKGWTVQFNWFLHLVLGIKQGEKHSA
# How it was run: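 Final enzyme was PI3Kβ 4.8 nM and PI3Kγ 7.6 nM. ADP-Glo reagent stopped the reaction (40 min), then detection reagent was added (60 min) and luminescence read. Percent inhibition was derived from RLU.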
# SR = assay: Antiproliferative activity against human SR cells incubated for 48 hrs by sulforhodamine B assay; format: functional; how it was run: as §1
# [10] = Antiproliferative activity against human HOP92 cells incubated for 48 hrs by sulforhodamine B assay; format: functional; settings: HOP-92, 48 h
# NCI-H23 = assay: Antiproliferative activity against human NCI-H23 cells incubated for 48 hrs by sulforhodamine B assay; format: functional; settings: NCI-H23, 48 h; how it was run: as §1
# [11] = Antiproliferative activity against human SF295 cells incubated for 48 hrs by sulforhodamine B assay; format: functional; settings: SF-295, 48 h; how it was run: as §1
# [12] = Antiproliferative activity against human SF539 cells incubated for 48 hrs by sulforhodamine B assay; format: functional; settings: SF-539, 48 h; how it was run: as §1
# Malme-3M = assay: Antiproliferative activity against human MALME-3M cells incubated for 48 hrs by sulforhodamine B assay; format: functional; how it was run: as §1
# M14 = assay: Antiproliferative activity against human M14 cells incubated for 48 hrs by sulforhodamine B assay; format: functional; settings: M14, 48 h; how it was run: as §1
# [13] = Antiproliferative activity against human UACC62 cells incubated for 48 hrs by sulforhodamine B assay; format: functional; settings: UACC-62, 48 h
# [14] = read-out: pLC50 (the source's name) (converted)
compound,measurement,setting,value
COc1ncc(-c2ccc3nccc(C#CCN4CCN(S(C)(=O)=O)CC4)c3c2)cc1NS(=O)(=O)c1ccc(F)cc1F,GI50,[1],0.0372 µM
same,CC50,[1]; [14],60.3 µM
same,TGI,[1]; read-out: pTGI (converted),16.2 µM
same,GI50,[2],0.0513 µM
same,CC50,[2]; [14],11.7 µM
same,TGI,[2]; read-out: pTGI (converted),0.427 µM
same,GI50,[3],0.0316 µM
same,CC50,[3]; [14],39.8 µM
same,TGI,[3]; read-out: pTGI (converted),11.7 µM
same,GI50,MCF7,< 0.01 µM
same,CC50,MCF7; [14],49 µM
same,TGI,MCF7; read-out: pTGI (converted),1.78 µM
same,GI50,T47D,< 0.01 µM
same,CC50,T47D; [14],> 100 µM
same,TGI,T47D; read-out: pTGI (converted),0.0135 µM
same,inhibition,[4],Dose-dependent effect
same,Activity,Mus musculus,Non-toxic
same,IC50,A549,1.78 µM
same,IC50,[5],0.93 µM
same,IC50,[6],0.02 µM
same,IC50,[7],0.002 µM
same,IC50,[8],0.0094 µM
same,inhibition,[9],95%
same,GI50,SR,0.251 µM
same,CC50,SR; [14],> 100 µM
same,TGI,SR; read-out: pTGI (converted),15.5 µM
same,GI50,[10],0.0138 µM
same,CC50,[10]; [14],58.9 µM
same,GI50,NCI-H23,0.295 µM
same,CC50,NCI-H23; [14],20 µM
same,TGI,NCI-H23; read-out: pTGI (converted),2.69 µM
same,GI50,[11],0.0741 µM
same,CC50,[11]; [14],29.5 µM
same,TGI,[11]; read-out: pTGI (converted),1 µM
same,GI50,[12],0.055 µM
same,CC50,[12]; [14],2.69 µM
same,TGI,[12]; read-out: pTGI (converted),0.363 µM
same,GI50,Malme-3M,0.0199 µM
same,CC50,Malme-3M; [14],33.9 µM
same,TGI,Malme-3M; read-out: pTGI (converted),0.324 µM
same,GI50,M14,0.0724 µM
same,CC50,M14; [14],19.1 µM
same,TGI,M14; read-out: pTGI (converted),1.58 µM
same,GI50,[13],0.0331 µM
same,CC50,[13]; [14],3.24 µM
same,TGI,[13]; read-out: pTGI (converted),0.282 µM
